Assay results from ChEMBL document CHEMBL3351899, “Novologues containing a benzamide side chain manifest anti-proliferative activity against two breast cancer cell lines” (Bioorg Med Chem Lett, 2014).
The source made the active and inactive calls. No cut-off for these calls is given here.

Experiments:
[1] = Antiproliferative activity against human SKBR3 cells; format: functional, cell-based, SK-BR-3; conditions: for EC50: Homo sapiens, SK-BR-3
Procedure, shortened: (§1)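 Cell-based antiproliferation assay in SKBr3 (ER-negative, HER2-overexpressing) and MCF-7 (ER-positive) breast cancer cells. Values are mean ± standard deviation from at least two separate experiments, each run in triplicate.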

MCF7 [2] = test: Antiproliferative activity against human MCF7 cells; format: functional; procedure, shortened: as §1
[3] = target: Heat shock protein HSP 90-beta (Homo sapiens) (UniProt P08238); test: Inhibition of HSP90-mediated Her2 degradation in human MCF7 cell lysate after 24 hrs by Western blot analysis; format: cell-based
Procedure, shortened: (§2)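 MCF7 cells grown to confluence, seeded at 0.4 x 10^6 cells/well, incubated 24 h, then treated 24 h with varying compound concentrations (0.25% DMSO final) or DMSO vehicle; geldanamycin 0.5 µM as positive control. Cells lysed with protease/phosphatase inhibitors and clarified at 14,000g, 15 min, 4 °C. 5 µg protein run on reducing 10% gels, PVDF transfer, immunoblot with HRP secondary and chemiluminescent detection; actin as loading control.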

[4] = target: Heat shock protein HSP 90-beta (Homo sapiens) (UniProt P08238); test: Inhibition of HSP90-mediated Raf-1 degradation in human MCF7 cell lysate after 24 hrs by Western blot analysis; format: cell-based; procedure, shortened: as §2
[5] = target: Heat shock protein HSP 90-beta (Homo sapiens) (UniProt P08238); test: Inhibition of HSP90-mediated p-Akt degradation in human MCF7 cell lysate after 24 hrs by Western blot analysis; format: cell-based; procedure, shortened: as §2
MCF7 [6] = test: Effect on HSP90 level in human MCF7 cell lysate at 1 to 25 uM after 24 hrs by Western blot analysis; format: functional, cell-based; procedure, shortened: as §2

Heat shock protein HSP 90-beta (Homo sapiens), sequence (P08238 whole entry): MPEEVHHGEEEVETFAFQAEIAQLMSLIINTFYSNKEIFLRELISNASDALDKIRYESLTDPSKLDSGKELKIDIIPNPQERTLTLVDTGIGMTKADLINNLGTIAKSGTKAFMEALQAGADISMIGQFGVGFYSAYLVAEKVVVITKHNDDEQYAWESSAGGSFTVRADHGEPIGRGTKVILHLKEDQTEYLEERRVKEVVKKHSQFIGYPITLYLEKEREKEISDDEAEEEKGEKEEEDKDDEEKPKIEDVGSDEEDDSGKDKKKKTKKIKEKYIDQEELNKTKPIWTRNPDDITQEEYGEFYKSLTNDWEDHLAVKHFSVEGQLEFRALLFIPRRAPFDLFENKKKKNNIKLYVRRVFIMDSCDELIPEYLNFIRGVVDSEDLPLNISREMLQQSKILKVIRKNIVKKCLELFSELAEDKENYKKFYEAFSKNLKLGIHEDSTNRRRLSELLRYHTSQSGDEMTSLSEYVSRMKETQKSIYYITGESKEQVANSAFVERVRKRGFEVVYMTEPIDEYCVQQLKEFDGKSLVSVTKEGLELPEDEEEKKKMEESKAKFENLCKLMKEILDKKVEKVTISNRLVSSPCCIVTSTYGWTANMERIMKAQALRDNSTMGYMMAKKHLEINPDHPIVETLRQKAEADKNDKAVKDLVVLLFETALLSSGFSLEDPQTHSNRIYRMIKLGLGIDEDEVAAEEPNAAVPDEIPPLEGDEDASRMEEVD

| Compound | Activity [1] | Activity (MCF7 [2]) | also measured |
| --- | --- | --- | --- |
| COc1cccc(-c2cc(C(=O)NCCc3ccc(O[C@@H]4OC(C)(C)[C@H](OC)[C@@H](O)[C@H]4O)cc3-c3cccc(C(F)(F)F)c3)ccc2OC)c1 | 13.98 µM | 18.4 µM |  |
| COc1cccc(-c2cc(C(=O)NCCc3ccc(OC4CCN(C)CC4)cc3-c3cccc(C(F)(F)F)c3)ccc2OC)c1 | 1.52 µM | 1.62 µM | inhibition [3]: Dose-dependent effect; inhibition [4]: Dose-dependent effect; inhibition [5]: Dose-dependent effect; Activity (MCF7 [6]): Active |
| CN1CCC(Oc2ccc(CCNC(=O)c3ccc(C(C)(C)C)cc3)c(-c3cccc(C(F)(F)F)c3)c2)CC1 | 1.16 µM | 1.48 µM |  |
| COc1cccc(-c2cc(C(=O)NCCc3ccc(OC4CCN(C)CC4)cc3-c3cccc(F)c3)ccc2OC)c1 | 2.82 µM | 3.19 µM |  |
| COc1ccc(C(=O)NCCc2ccc(O[C@@H]3OC(C)(C)[C@H](OC)[C@@H](O)[C@H]3O)cc2-c2cccc(C(F)(F)F)c2)cc1 | 14.02 µM | 12.1 µM |  |
| CO[C@@H]1[C@@H](O)[C@@H](O)[C@H](Oc2ccc3cc(NC(C)=O)c(=O)oc3c2C)OC1(C)C |  |  | EC50 [1]: 10 nM |
| CO[C@@H]1[C@@H](O)[C@@H](O)[C@H](Oc2ccc(CCNC(=O)c3ccccc3)c(-c3cccc(C(F)(F)F)c3)c2)OC1(C)C | 41.9 µM | 44.44 µM |  |
| CN1CCC(Oc2ccc(CCNC(=O)c3ccccc3)c(-c3cccc(C(F)(F)F)c3)c2)CC1 | 13.22 µM | 15.07 µM |  |
| CN1CCC(Oc2ccc(CCNC(=O)c3ccc(Cl)cc3)c(-c3cccc(C(F)(F)F)c3)c2)CC1 | 1.87 µM | 2.11 µM |  |
| CO[C@@H]1[C@@H](O)[C@@H](O)[C@H](Oc2ccc(CCNC(=O)c3ccc(C(C)(C)C)cc3)c(-c3cccc(C(F)(F)F)c3)c2)OC1(C)C | 21.78 µM | 23.69 µM |  |
| COc1ccc(C(=O)NCCc2ccc(OC3CCN(C)CC3)cc2-c2cccc(C(F)(F)F)c2)cc1 | 2.71 µM | 4.82 µM |  |
| COc1cccc(-c2cc(OC3CCN(C)CC3)ccc2CCNC(=O)c2ccc(OC)c(-c3cccc(OC)c3)c2)c1 | 11.54 µM | 12.36 µM |  |
| CO[C@@H]1[C@@H](O)[C@@H](O)[C@H](Oc2ccc(CCNC(C)=O)c(-c3cccc(C(F)(F)F)c3)c2)OC1(C)C |  | >500 µM | EC50 [1]: > 500000 nM |
| COc1cccc(-c2cc(C(=O)NCCc3ccc(OC4CCN(C)CC4)cc3-c3cccc(Cl)c3)ccc2OC)c1 | 5.63 µM | 6.87 µM |  |
| COc1cccc(-c2cc(C(=O)NCCc3ccc(OC4CCN(C)CC4)cc3-c3ccccc3)ccc2OC)c1 | 6.77 µM | 8.12 µM |  |
| CO[C@@H]1[C@@H](O)[C@@H](O)[C@H](Oc2ccc(CCNC(=O)c3ccc(Cl)cc3)c(-c3cccc(C(F)(F)F)c3)c2)OC1(C)C | 14.48 µM | 11.69 µM |  |
